≈ marks a conversion by molar mass, not a printed value.

What all share (assay type): functional
The subject of experiment [1] is Bacillus thuringiensis. The experiment is described as follows: Antimicrobial activity against Bacillus thuringiensis at 1 mg/mL after 24 hrs by agar disc diffusion method. To be noted: read-out: DIZ. In short, it runs like this: (§1)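 Sterile 5 mm filter paper disks were impregnated with test solution in DMF (1 mg/mL) and placed on agar plates seeded with the test organism, in triplicate. Bacteria were incubated at 37 °C for 24 h and fungi for […] (so in the source). The read-out was the average inhibition zone diameter around the disks, in mm.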

Experiment [2] has as its system Pseudomonas aeruginosa. The experiment is described as follows: Antimicrobial activity against Pseudomonas aeruginosa after 24 hrs by microdilution susceptibility test. Summed up: (§2)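 MIC was determined by broth microdilution, using Müller–Hinton broth for bacteria and Sabouraud liquid medium for fungi. Stocks were made in DMF and serially diluted twofold. Wells were inoculated at 10⁶ CFU/mL and plates incubated at 36 °C for 24–48 h, with controls included. Only compounds giving agar-diffusion zones >14 mm were tested.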
On the technique in general: In broth dilution the organism is exposed to a series of concentrations in liquid medium.

The subject of experiment [3] is Bacillus subtilis. The experiment is described as follows: Antimicrobial activity against Bacillus subtilis at 1 mg/mL after 24 hrs by agar disc diffusion method. The conditions noted are these: read-out: DIZ. Summed up:
as §1
For orientation: Agar diffusion results depend on both activity and mobility in agar.

Experiment [4] relates to Bacillus subtilis. The experiment is described as follows: Antimicrobial activity against Bacillus subtilis after 24 hrs by microdilution susceptibility test. In short, it runs like this:
as §2

In experiment [5] the test system is Botrytis fabae. The experiment can be described thus: Antimicrobial activity against Botrytis fabae at 1 mg/mL […] by agar disc diffusion method. The conditions noted are these: read-out: DIZ.
Experiment [6] has as its system Botrytis fabae. The experiment is described as follows: Antimicrobial activity against Botrytis fabae after 48 hrs by microdilution susceptibility test. Summed up: as §2
The subject of experiment [7] is Fusarium oxysporum. The experiment can be described thus: Antimicrobial activity against Fusarium oxysporum at 1 mg/mL after 48 hrs by agar disc diffusion method. The conditions noted are these: read-out: DIZ. Summed up: as §1
The test system of experiment [8] is Pseudomonas aeruginosa. The experiment can be described thus: Antimicrobial activity against Pseudomonas aeruginosa at 1 mg/mL after 24 hrs by agar disc diffusion method. The conditions noted are these: read-out: DIZ. Summed up: as §1
Experiment [9] deals with Escherichia coli. The experiment is described as follows: Antimicrobial activity against Escherichia coli at 1 mg/mL after 24 hrs by agar disc diffusion method. The conditions noted are these: read-out: DIZ. Summed up:
as §1

Experiment [10] has as its system Bacillus thuringiensis. The experiment can be described thus: Antimicrobial activity against Bacillus thuringiensis after 24 hrs by microdilution susceptibility test. In short, it runs like this:
as §2

Experiment [11] deals with Escherichia coli. The experiment can be described thus: Antimicrobial activity against Escherichia coli after 24 hrs by microdilution susceptibility test. Summed up:
as §2

Experiment [12] concerns Fusarium oxysporum. The experiment is described as follows: Antimicrobial activity against Fusarium oxysporum after 48 hrs by microdilution susceptibility test. Summed up:
as §2

Broadly, the MIC is the lowest concentration found to suppress growth. Read a low MIC as inhibition by little substance. By MBC is commonly meant the lowest tested concentration that kills the bacteria rather than only halting them. A high value points to less potent killing. On to `COc1ccc(/C=C(\C#N)c2ccccc2C#N)cc1`, for which the zone of inhibition at 1000 µg/mL with Bacillus thuringiensis [1] is 18 mm; in the experiment on Bacillus subtilis [3], 26 mm; in the experiment with Botrytis fabae [5], 25 mm; with Fusarium oxysporum [7], 20 mm; in the experiment with Pseudomonas aeruginosa [8] it was 26 mm; in the experiment on Escherichia coli [9], 19 mm. The MIC in the experiment on Pseudomonas aeruginosa [2] was 100 µg/mL (≈ 384 µM); with Bacillus subtilis [4] it was 100 µg/mL (≈ 384 µM); in the experiment on Botrytis fabae [6], 100 µg/mL (≈ 384 µM); in the experiment with Bacillus thuringiensis [10], 100 µg/mL (≈ 384 µM); against Escherichia coli [11] it was 100 µg/mL (≈ 384 µM); against Fusarium oxysporum [12] it was 50 µg/mL (≈ 192 µM). Also, the MBC against Bacillus subtilis [4] was 100 µg/mL (≈ 384 µM); in the experiment with Escherichia coli [11] it was 200 µg/mL (≈ 768 µM).

With `COc1cc(/C=C(\C#N)c2ccccc2C#N)cc(OC)c1OC`, the zone of inhibition at 1000 µg/mL with Bacillus thuringiensis [1] turned out to be 15 mm; in the experiment on Bacillus subtilis [3], 20 mm; in the experiment with Botrytis fabae [5] it was 20 mm; with Fusarium oxysporum [7], 19 mm; in the experiment on Pseudomonas aeruginosa [8] it was 18 mm; in the experiment on Escherichia coli [9], 16 mm. Also, the MIC against Pseudomonas aeruginosa [2], against Bacillus subtilis [4], against Botrytis fabae [6], against Bacillus thuringiensis [10], in the experiment with Escherichia coli [11] and against Fusarium oxysporum [12] was 100 µg/mL (≈ 312 µM) each time. Also, the minimal bactericidal concentration (MBC) against Bacillus subtilis [4] and in the experiment with Escherichia coli [11] was 200 µg/mL (≈ 624 µM) each time.

The values above are taken from ChEMBL document CHEMBL2331322, “Synthesis and antimicrobial activity of some new benzo and naphthonitrile derivatives” (2013).
